Measurements as given in ChEMBL document CHEMBL1944519 (Bioorg Med Chem, 2012).

How the values were obtained:
Steryl-sulfatase [1] = biological target: T1, Steryl-sulfatase (Homo sapiens, UniProt P08842); test: Inhibition of steroid sulfatase using 4-methylumbelliferyl sulfate as substrate after 10 mins by spectrofluorimeter plate reader
T1 sequence (P08842 whole entry): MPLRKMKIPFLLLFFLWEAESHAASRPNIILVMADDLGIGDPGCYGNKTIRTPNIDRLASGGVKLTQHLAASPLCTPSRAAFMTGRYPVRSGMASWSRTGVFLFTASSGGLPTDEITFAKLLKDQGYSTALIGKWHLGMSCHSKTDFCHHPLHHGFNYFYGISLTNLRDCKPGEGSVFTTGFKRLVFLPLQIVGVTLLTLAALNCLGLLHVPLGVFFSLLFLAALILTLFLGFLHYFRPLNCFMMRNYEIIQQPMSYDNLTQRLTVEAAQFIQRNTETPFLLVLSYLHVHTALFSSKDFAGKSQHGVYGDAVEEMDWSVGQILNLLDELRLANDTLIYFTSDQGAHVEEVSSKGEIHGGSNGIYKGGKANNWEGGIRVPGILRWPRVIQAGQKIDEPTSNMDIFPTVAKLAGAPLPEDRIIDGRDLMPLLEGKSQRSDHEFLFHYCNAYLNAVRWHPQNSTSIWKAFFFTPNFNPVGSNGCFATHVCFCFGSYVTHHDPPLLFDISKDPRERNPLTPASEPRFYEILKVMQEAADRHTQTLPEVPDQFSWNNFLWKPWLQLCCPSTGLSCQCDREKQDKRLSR
How it was run: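 Human placental STS, purified, used at 10 nM final with 200 μM 4-MUS (Km level). Assay buffer 0.1 M Tris-HCl pH 7.0, 0.01% Triton X-100, 5% DMSO, 25 °C. Inhibitor dilutions in DMSO/Tris (1:1), enzyme added last. 4-MU release read by fluorescence (ex 360, em 460) over 10 min, in triplicate. IC50 from percent activity vs log[I], fitted with a slope-factor equation plus background term.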

Steryl-sulfatase [2] = biological target: T1, Steryl-sulfatase; test: Mixed type inhibition of steroid sulfatase using 4-methylumbelliferyl sulfate as substrate by Lineweaver-Burk plot analysis
How it was run: (§1)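 Kinetics used purified human placental STS at 10 nM final, 25 °C. Inhibitor was fixed at 75, 50 or 25 nM final (plus an inhibitor-free control) against 4-MUS from 83.3 to 500 μM final, in 0.1 M Tris-HCl pH 7.0. Initial rates (RFU/s) were measured by fluorescence in triplicate and plotted as Lineweaver–Burk. Slopes and intercepts were replotted with mixed-type equations to give Ki and αKi.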

Steryl-sulfatase [3] = biological target: T1, Steryl-sulfatase; test: Inhibition of steroid sulfatase using 4-methylumbelliferyl sulfate as substrate by Lineweaver-Burk plot analysis; how it was run: as §1
[4] = biological target: T2, Steryl-sulfatase (Homo sapiens) (UniProt P08842); test: Ratio of 17beta-3'-trifluoromethylbenzylest radiol IC50 to compound IC50 for steroid sulfatase
T2 sequence (whole entry): T1 sequence (P08842 whole entry)

IC50 (Steryl-sulfatase [1]) | SMILES | further results
137 nM | C[C@]12CC[C@@H]3c4ccc(O)cc4CC[C@H]3[C@@H]1CC[C@@H]2NS(=O)(=O)c1cccc(C#N)c1 | –
26 nM | CCCCc1ccc(S(=O)(=O)N[C@H]2CC[C@H]3[C@@H]4CCc5cc(O)ccc5[C@H]4CC[C@]23C)cc1 | –
25 nM | C[C@]12CC[C@@H]3c4ccc(O)cc4CC[C@H]3[C@@H]1CC[C@@H]2NS(=O)(=O)c1cccc(Br)c1 | Ki (Steryl-sulfatase [2]): 23 nM; Ki (Steryl-sulfatase [3]): 23 nM
126 nM | C[C@]12CC[C@@H]3c4ccc(O)cc4CC[C@H]3[C@@H]1CC[C@@]2(O)Cc1cccc(C(F)(F)F)c1 | –
479 nM | C[C@]12CC[C@@H]3c4ccc(O)cc4CC[C@H]3[C@@H]1CC[C@@H]2NS(=O)(=O)c1ccc(F)cc1 | –
18 nM | CC(C)(C)c1ccc(S(=O)(=O)N[C@H]2CC[C@H]3[C@@H]4CCc5cc(O)ccc5[C@H]4CC[C@]23C)cc1 | –
493 nM | C[C@]12CC[C@@H]3c4ccc(O)cc4CC[C@H]3[C@@H]1CC[C@@H]2NS(=O)(=O)c1ccccc1Br | –
73 nM | C[C@]12CC[C@@H]3c4ccc(O)cc4CC[C@H]3[C@@H]1CC[C@@H]2NS(=O)(=O)c1ccc(C(F)(F)F)cc1 | –
120 nM | C[C@]12CC[C@@H]3c4ccc(O)cc4CC[C@H]3[C@@H]1CC[C@@]2(O)Cc1ccc2ccccc2c1 | –
341 nM | Cc1ccc(S(=O)(=O)N[C@@H]2CC[C@H]3[C@@H]4CCc5cc(O)ccc5[C@H]4CC[C@]23C)cc1 | –
343 nM | C[C@]12CC[C@@H]3c4ccc(O)cc4CC[C@H]3[C@@H]1CC[C@@H]2NS(=O)(=O)c1ccccc1 | –
20 nM | C[C@]12CC[C@@H]3c4ccc(O)cc4CC[C@H]3[C@@H]1CC[C@@H]2NS(=O)(=O)c1ccc2ccccc2c1 | –
749 nM | C[C@]12CC[C@@H]3c4ccc(O)cc4CC[C@H]3[C@@H]1CC[C@@H]2NC(=O)c1cccc(C(F)(F)F)c1 | –
23 nM | C[C@]12CC[C@@H]3c4ccc(O)cc4CC[C@H]3[C@@H]1CC[C@@H]2NS(=O)(=O)c1cccc(C(F)(F)F)c1 | Ratio IC50 [4]: 6
364 nM | C[C@]12CC[C@@H]3c4ccc(O)cc4CC[C@H]3[C@@H]1CC[C@@H]2NS(=O)(=O)Cc1ccccc1 | –
65 nM | Cc1cccc(S(=O)(=O)N[C@H]2CC[C@H]3[C@@H]4CCc5cc(O)ccc5[C@H]4CC[C@]23C)c1 | –

IC50 (Steryl-sulfatase [1]) | SMILES | further results
74 nM | C[C@]12CC[C@@H]3c4ccc(O)cc4CC[C@H]3[C@@H]1CC[C@@H]2NS(=O)(=O)c1cccc(OC(F)(F)F)c1 | –
62 nM | CC(C)c1ccc(S(=O)(=O)N[C@H]2CC[C@H]3[C@@H]4CCc5cc(O)ccc5[C@H]4CC[C@]23C)cc1 | –
293 nM | Cc1ccc(S(=O)(=O)O[C@H]2CC[C@H]3[C@@H]4CCc5cc(O)ccc5[C@H]4CC[C@]23C)cc1 | –
112 nM | C[C@]12CC[C@@H]3c4ccc(O)cc4CC[C@H]3[C@@H]1CC[C@@H]2NS(=O)(=O)c1cccc(F)c1 | –
35 nM | C[C@]12CC[C@@H]3c4ccc(O)cc4CC[C@H]3[C@@H]1CC[C@@]2(O)Cc1ccc(-c2ccccc2)cc1 | –
271 nM | C[C@]12CC[C@@H]3c4ccc(O)cc4CC[C@H]3[C@@H]1CC[C@@H]2NS(=O)(=O)c1ccc(Cl)cc1 | –
44 nM | CCCc1ccc(S(=O)(=O)N[C@H]2CC[C@H]3[C@@H]4CCc5cc(O)ccc5[C@H]4CC[C@]23C)cc1 | –
261 nM | Cc1ccc(CS(=O)(=O)N[C@H]2CC[C@H]3[C@@H]4CCc5cc(O)ccc5[C@H]4CC[C@]23C)cc1 | –
39 nM | C[C@]12CC[C@@H]3c4ccc(O)cc4CC[C@H]3[C@@H]1CC[C@@H]2NS(=O)(=O)c1ccc(Oc2ccccc2)cc1 | –
90 nM | C[C@]12CC[C@@H]3c4ccc(O)cc4CC[C@H]3[C@@H]1CC[C@@H]2NS(=O)(=O)c1cccc([N+](=O)[O-])c1 | –
67 nM | C[C@]12CC[C@@H]3c4ccc(O)cc4CC[C@H]3[C@@H]1CC[C@@H]2NS(=O)(=O)c1cccc(Cl)c1 | –
193 nM | COc1cccc(S(=O)(=O)N[C@H]2CC[C@H]3[C@@H]4CCc5cc(O)ccc5[C@H]4CC[C@]23C)c1 | –
190 nM | C[C@]12CC[C@@H]3c4ccc(O)cc4CC[C@H]3[C@@H]1CC[C@@H]2NS(=O)(=O)c1ccc(Br)cc1 | –
51 nM | CCCCCc1ccc(S(=O)(=O)N[C@H]2CC[C@H]3[C@@H]4CCc5cc(O)ccc5[C@H]4CC[C@]23C)cc1 | –
207 nM | Cc1ccc(S(=O)(=O)N[C@H]2CC[C@H]3[C@@H]4CCc5cc(O)ccc5[C@H]4CC[C@]23C)cc1 | –
9 nM | C[C@]12CC[C@@H]3c4ccc(O)cc4CC[C@H]3[C@@H]1CC[C@@H]2NS(=O)(=O)c1ccc(-c2ccccc2)cc1 | –
